The values that follow come from PubChem BioAssay.

Assay [1] can be described thus: inhibitors of TNFa-induced NFkB p65 translocation, primary screen, imaging, HUVEC, MLSMR starter and 10KST1 sets (AID 438;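 active means inhibition above 20% together with a positive visual image hit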;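 further: compound added about 3h40 before a 20 min TNFalpha stimulation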;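 on inhibition: signal is the nuclear over cytoplasmic p65 intensity ratio per well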). To be noted: HUVEC TNFa-induced p65 nuclear translocation; cell count: measured here: nuclei count (cytotoxicity indicator), at 2.08 µM; inhibition: at 2 µM, stronger effect = higher value, 0% TNFa-plus-vehicle, 100% no-TNFa wells.
A short description of assay [2]: endothelial E-selectin expression blockers – imaging, HUVEC, immunofluorescence, MLSMR starter and 10KST1 sets, primary screen (AID 487;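 active means visually confirmed hit in the image check and inhibition above 20%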;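 on inhibition: signal is fraction of cell area covered by stained E-selectin grains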;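 on nuclei count: 100% = median nuclei count of all wells on the same plate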). The settings on record: HUVEC TNFalpha-induced E-selectin immunofluorescence imaging, at 2 µM; inhibition: stronger effect = higher value; nuclei count: measured here: cell number, toxicity.
Assay [3] in a line: Primary imaging screen for DUSP6 inhibitors that restore phospho-Erk in transfected HeLa cells, chemical complementation (AID 609;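 active means compounds giving at least 50% inhibition in the cell-based MKP-3 phosphatase rescue imaging test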;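 on inhibition: phospho-Erk level distribution per well compared with pooled transfected vehicle control wells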). The settings on record: HeLa MKP-3 transfected, phospho-Erk imaging KS statistic, at 10 µM, cells stimulated with TPA for 15 min.
Assay [4] concerns the target Dual specificity protein phosphatase 6 (Homo sapiens) (UniProt Q16828). Described as above. The settings on record: HeLa MKP-3 transfected, phospho-Erk imaging KS statistic; at 10 µM; stronger effect = higher value; cells stimulated with TPA for 15 min.
Assay [5] concerns the target Voltage-gated potassium channel subunit beta-2 (Rattus norvegicus) (UniProt P62483). As to the kind of experiment: inhibitors of rat Kvbeta2 reductase activity – biochemical, NADPH fluorescence, primary screen (AID 622;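 active means fluorescence slope higher than the sample average by over 3 SD, cut at about -0.22 in these data, passing the limit was not always enough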;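 further: slope of raw intensity against log time taken from 70 to 1610 s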). To be noted: recombinant KvBeta, 4-cyanobenzaldehyde reduction, at 10 µM, stronger effect = higher value.
For assay [6] the target is unchanged. As to the kind of experiment: enhancers of rat Kvbeta2 NADPH turnover – biochemical, NADPH fluorescence, primary screen (AID 623;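 active means NADPH fluorescence slope more negative than the mean of all samples by about 3 SD, 99.7% confidence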;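 further: fluorescence intensity change per second fitted from 20 to 320 s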). To be noted: Recombinant KvBeta, NADPH fluorescence decrease slope, 10 min; at 10 µM; stronger effect = lower value.
The target of assay [7] is Muscarinic acetylcholine receptor M4 (Homo sapiens) (UniProt P08173). As to the kind of experiment: M4-linked GIRK flux change, two-sided – cell-based, HEK293 M4/GIRK, thallium flux, BTC-AM, M4 allosteric agonist project, primary screen (AID 625).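 Further: thallium influx through GIRK channels coupled to M4 in HEK293 cells with BTC-AM dye.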 To be noted: at 10 µM, actives lie on both sides. In short, it runs like this:
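Material – HEK293 cells with M4 receptor and GIRK channels · Buffer or medium – pH 7.3 thallium assay buffer · Doses – one dose, 10 µM final · Timing – cells overnight at 37 °C, BTC-AM loading 1 h, reads 2 min total · Measured by – kinetic fluorescence with BTC-AM dye · Controls – carbachol and DMSO controls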

Assay [8] can be described thus: inhibitors of larval lipid processing in zebrafish, primary screen, whole organism, PED6 fluorescence, gall bladder and intestine (AID 686;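 active means a full or partial loss of lipid-probe fluorescence in the fish gall bladder, intestine or both, judged by eye; inactive means no fluorescence loss, or compound toxic to the fish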;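 further: larvae 5 to 7 days old with five fish per well; signal comes from phospholipase A2 cleavage of quenched PED6 carried via bile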). To be noted: Zebrafish larvae PED6 lipid processing, fluorescence scoring; screened at 20 µM (by protocol). Summed up: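 system = live zebrafish larvae aged 5-7 days, whole organism | probe or stimulus = ingested quenched lipid PED6 at 100 nM | doses = 20 µM single dose | timing = overnight exposure | detection = fluorescence microscopy with visual scoring of gall bladder and intestine | read-out = visual per-well fluorescence inhibition score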

Assay [9] in a line: loss of swimming-algae plug formation – whole organism, Chlamydomonas reinhardtii, WT vs cilia-less mutant, absorbance, 96-well, primary screen (AID 463189;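 active means inhibition at or above 50% relative to wild type and mutant plate controls; inactive means inhibition below 50%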;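 further: 0% = wild type cc124 cells in DMSO and 100% = ciliumless bld1 mutant cells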). To be noted: Chlamydomonas reinhardtii gravitaxis, OD600 absorbance, 2 days; at 10 µM; stronger effect = higher value.
[10] abbreviates: measured here: cell density z-score.
The mark [11] stands for this setting: measured here: nuclear c-Myc green intensity z-score.
Setting [12] is: measured here: nuclear pErk red intensity z-score, stronger effect = higher value.

The structures appear in SMILES notation. Calls of active or inactive are those of the source.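 How the source made its calls, unless noted: active means fluorescence slope after compound addition differing from the mean of all tested samples at 99.7% confidence, mostly higher but some lower; inactive means the rest.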

Chain of Voltage-gated potassium channel subunit beta-2 (Rattus norvegicus) (P62483 whole entry, looked up): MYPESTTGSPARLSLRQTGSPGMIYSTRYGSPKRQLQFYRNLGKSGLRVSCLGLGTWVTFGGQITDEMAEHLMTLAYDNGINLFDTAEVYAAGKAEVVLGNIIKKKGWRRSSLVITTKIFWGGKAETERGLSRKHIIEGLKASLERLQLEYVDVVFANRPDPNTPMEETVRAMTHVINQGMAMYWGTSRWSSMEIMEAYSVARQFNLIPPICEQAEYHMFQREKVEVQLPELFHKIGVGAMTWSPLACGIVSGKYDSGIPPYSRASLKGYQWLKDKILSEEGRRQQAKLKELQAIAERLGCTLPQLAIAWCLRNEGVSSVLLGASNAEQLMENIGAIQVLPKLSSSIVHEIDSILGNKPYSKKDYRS
Chain of Dual specificity protein phosphatase 6 (Homo sapiens) (Q16828 whole entry, looked up): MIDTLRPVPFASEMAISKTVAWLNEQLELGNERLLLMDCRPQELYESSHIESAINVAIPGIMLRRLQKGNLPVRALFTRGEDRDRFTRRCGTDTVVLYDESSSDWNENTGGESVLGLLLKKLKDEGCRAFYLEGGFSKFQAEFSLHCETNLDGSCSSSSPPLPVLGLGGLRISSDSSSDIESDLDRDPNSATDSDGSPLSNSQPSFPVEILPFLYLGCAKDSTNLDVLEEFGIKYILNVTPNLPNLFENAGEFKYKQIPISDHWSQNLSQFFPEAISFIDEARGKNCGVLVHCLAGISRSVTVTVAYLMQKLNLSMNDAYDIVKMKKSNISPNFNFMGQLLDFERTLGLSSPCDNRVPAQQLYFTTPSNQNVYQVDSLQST
Chain of Muscarinic acetylcholine receptor M4 (Homo sapiens) (P08173 whole entry, looked up): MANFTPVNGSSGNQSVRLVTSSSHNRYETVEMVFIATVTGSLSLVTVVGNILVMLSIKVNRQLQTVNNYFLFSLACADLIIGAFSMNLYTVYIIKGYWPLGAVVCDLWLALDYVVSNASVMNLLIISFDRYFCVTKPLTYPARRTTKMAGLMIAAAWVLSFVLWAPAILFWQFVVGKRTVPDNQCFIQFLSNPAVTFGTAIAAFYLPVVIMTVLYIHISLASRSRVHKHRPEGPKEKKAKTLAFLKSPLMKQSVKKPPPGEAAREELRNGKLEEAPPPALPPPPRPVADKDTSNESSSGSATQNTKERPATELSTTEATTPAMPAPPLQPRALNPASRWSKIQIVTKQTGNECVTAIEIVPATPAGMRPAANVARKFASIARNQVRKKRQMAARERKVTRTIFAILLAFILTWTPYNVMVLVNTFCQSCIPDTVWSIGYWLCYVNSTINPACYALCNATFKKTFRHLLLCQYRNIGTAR

Consider `CCN(CC)c1nc(C)c2c(c1C#N)CC(C)(C)OC2`, for which, in assay [1], the cell count turned out to be 491. The inhibition in assay [1] was -5.9% (inactive); in assay [2], -142% (inactive); in assay [4], 13.4% (inactive); in [9] it was -9.09% (inactive). For the same compound, the nuclei count in assay [2] came to 118%. Moreover, the z-score in assay [3] (setting [10]) is -2.08; in [3] (setting [11]), 0.916; in assay [3] (setting [12]), -0.636. Besides, the results for the fluorescence slope in [5] and in [7] were -0.462 (inactive) and 0.00447 (inactive), respectively. Further, in assay [6], the NADPH fluorescence slope is -1.1e-05 (inactive). Also, the outcome in [8] was inactive.

For `CCN1CCc2c(C#N)c(N3CCCCC3)nc(N3CCOCC3)c2C1`, in assay [1], the cell count worked out at 567. Moreover, the inhibition was -7.1% (inactive) in assay [1], -95.8% (inactive) in assay [2], -2.09% (inactive) in [4] and 20.3% (inactive) in assay [9]. In assay [2], this compound gave a nuclei count of 149%. The z-score in [3] (setting [10]) is 0.15; in assay [3] (setting [11]) it was -1.22; in assay [3] (setting [12]), 1.09. Further, the fluorescence slope in assay [5] was -0.46 (inactive); in [7] it was 0.00491 (inactive). Further, in assay [6], the NADPH fluorescence slope was -7.6e-05 (inactive). Moreover, the compound was classed as inactive in assay [8].

On to `COc1cccc(C2C(C(=O)c3sc(C)nc3C)=C(O)C(=O)N2CCN2CCOCC2)c1OC` (stereo unspecified), for which, in assay [1], the cell count is 403. For the same compound, the inhibition was -3.3% (inactive) in assay [1], -65.8% (inactive) in [2], 18.2% (inactive) in assay [4] and 4.67% (inactive) in [9]. This compound also registered a nuclei count in assay [2] of 140%. The figures for the z-score in [3] (setting [10]), in assay [3] (setting [11]) and in assay [3] (setting [12]) were -0.517, 0.521 and 0.668, respectively. The values for the fluorescence slope in [5] and in assay [7] were -0.47 (inactive) and 0.00521 (inactive), respectively. Further, in [6], the NADPH fluorescence slope is -0.000114 (inactive). The compound was called inactive in assay [8].

As to `COc1ccc(CC(=O)n2c(CC#N)nc3ccccc32)cc1OC`, the cell count in assay [1] turned out to be 598. The inhibition in [1] was -10.9% (inactive); in assay [2], -32.4% (inactive); in assay [4] it was -0.233% (inactive); in assay [9], 9.22% (inactive). Besides, the nuclei count in [2] stood at 112%. The z-score in [3] (setting [10]) was -0.393; in [3] (setting [11]), -2.03; in [3] (setting [12]) it was 0.813. For the same compound, the fluorescence slope in assay [5] was -0.465 (inactive); in assay [7], 0.00563 (inactive). In addition, in [6], the NADPH fluorescence slope was -3.6e-05 (inactive). Besides, in [8], the outcome was inactive.

With `CN(CCCCCC(=O)/C=N/O)Cc1ccccc1`, the cell count in assay [1] stood at 673. In addition, the inhibition in [1] is -7.2% (inactive); in assay [2] it was -29.9% (inactive); in assay [4], -9.53% (inactive); in [9] it was 23.8% (inactive). The nuclei count in assay [2] is 182%. Moreover, the results for the z-score in assay [3] (setting [10]), in [3] (setting [11]) and in assay [3] (setting [12]) were -0.259, -0.553 and -0.0581, respectively. Further, the fluorescence slope was -0.493 (inactive) in [5] and 0.00525 (inactive) in [7]. In addition, in assay [6], the NADPH fluorescence slope is -9.8e-05 (inactive). Further, the call in assay [8] was inactive.

Take `C=CCn1c(=O)c(C(=O)NCCN(CC)CC)c(O)c2ccccc21`: in [1], the cell count came out at 560. Further, the inhibition in assay [1] was 0% (inactive); in [2], -97% (inactive); in assay [4] it was 27.8% (inactive); in assay [9] it was 42.6% (inactive). Further, the nuclei count in [2] is 170%. The z-score in assay [3] (setting [10]) was 1.11; in [3] (setting [11]) it was -0.484; in assay [3] (setting [12]), 1.3. The fluorescence slope in [5] is -0.368 (inactive); in assay [7] it was 0.00442 (inactive). In addition, the NADPH fluorescence slope in [6] is -2.4e-05 (inactive). In addition, the outcome in [8] was inactive.

Turning to `COc1ccc(N2CC(=O)N(c3ccc(OC)c(OC)c3)CC2=O)cc1OC`, in assay [1], the cell count came to 400. Besides, the inhibition in [1] was -5.7% (inactive); in assay [2] it was -94.2% (inactive); in assay [4], 3.42% (inactive); in assay [9], 18.5% (inactive). This compound also came in with a nuclei count in assay [2] of 142%. Moreover, the results for the z-score in [3] (setting [10]), in assay [3] (setting [11]) and in assay [3] (setting [12]) were -0.173, -2.28 and 1.66, respectively. Besides, the fluorescence slope in assay [5] was -0.477 (inactive); in [7], 0.00438 (inactive). In assay [6], the NADPH fluorescence slope was -5.2e-05 (inactive). Besides, the result in assay [8] was inactive.

The inhibition is the drop in the measured response relative to a control, in per cent.
